Assays:
[1] = target: T1, Histone deacetylase HD2 (Zea mays) (UniProt Q94F81); experiment: Inhibitory activity against maize histone deacetylase 2 at 21.1 uM
T1 sequence (whole entry): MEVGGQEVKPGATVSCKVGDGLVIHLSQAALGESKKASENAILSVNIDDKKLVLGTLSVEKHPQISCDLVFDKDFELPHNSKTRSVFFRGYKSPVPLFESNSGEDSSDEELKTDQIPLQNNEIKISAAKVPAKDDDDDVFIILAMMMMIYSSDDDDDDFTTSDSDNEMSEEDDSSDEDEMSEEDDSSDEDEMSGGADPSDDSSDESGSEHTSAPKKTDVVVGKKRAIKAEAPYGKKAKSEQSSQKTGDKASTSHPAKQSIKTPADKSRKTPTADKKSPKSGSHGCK
How it was run: (§1)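 Maize HD2 enzyme preincubated at 30 °C, then incubated 30 min with [³H]acetate-prelabeled chicken reticulocyte core histones (10 µL of 2 mg/mL) as substrate. Reaction stopped with 1 M HCl/0.4 M acetate. Released [³H]acetic acid was extracted into ethyl acetate and counted by liquid scintillation. Percent inhibition at one fixed concentration; means of at least three separate experiments. Blank solvent served as negative control.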

[2] = target: T2, Histone deacetylase HD2 (Zea mays, UniProt Q94F81); experiment: Inhibitory concentration against maize histone deacetylase 2
T2 sequence (Q94F81 whole entry): T1 sequence (whole entry)
How it was run: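 Maize HD2 deacetylase assay using [³H]acetate-prelabeled chicken reticulocyte histones (2 mg/mL, 10 µL) at 30 °C for 30 min. Released tritiated acetic acid was extracted with ethyl acetate after HCl/acetate stop, then scintillation counted. IC50 from triple determinations, given as mean ± SD of at least three experiments.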

[3] = Inhibitory concentration against maize histone deacetylase 1-B (class I HDAC)
[4] = Selectivity for class IIa HDACs as ratio of IC50 for maize histone deacetylase 1-B and 1-A
How it was run: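 Maize HD1-B (class I homologue) and HD1-A (class IIa homologue) were each assayed on [³H]acetate-prelabeled chicken reticulocyte histones for 30 min at 30 °C. Released [³H]acetate was extracted with ethyl acetate and scintillation counted. IC50s came from dilutions starting at 40 µM, at least three experiments. Selectivity = IC50(HD1-B)/IC50(HD1-A).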

[5] = Inhibitory concentration against maize histone deacetylase 1-A (class IIa HDAC)
[6] = target: T1, Histone deacetylase HD2 (Zea mays); experiment: Inhibitory activity against maize histone deacetylase 2 at 25.2 uM; how it was run: as §1
[7] = target: T1, Histone deacetylase HD2 (Zea mays); experiment: Inhibitory activity against maize histone deacetylase 2 at 23.6 uM; how it was run: as §1
[8] = target: T1, Histone deacetylase HD2 (Zea mays); experiment: Inhibitory activity against maize histone deacetylase 2 at 20.2 uM; how it was run: as §1
[9] = target: T1, Histone deacetylase HD2 (Zea mays); experiment: Inhibitory activity against maize histone deacetylase 2 at 20.6 uM; how it was run: as §1
[10] = target: T1, Histone deacetylase HD2 (Zea mays); conditions: 22.2 uM
[11] = target: T1, Histone deacetylase HD2 (Zea mays); experiment: Inhibitory activity against maize histone deacetylase 2 at 20.5 uM; how it was run: as §1
[12] = target: T1, Histone deacetylase HD2 (Zea mays); experiment: Inhibitory activity against maize histone deacetylase 2 at 24.5 uM; how it was run: as §1
[13] = target: T1, Histone deacetylase HD2 (Zea mays); experiment: Inhibitory activity against maize histone deacetylase 2 at 23.3 uM; how it was run: as §1
[14] = target: T1, Histone deacetylase HD2 (Zea mays); experiment: Inhibitory activity against maize histone deacetylase 2 at 24.8 uM; how it was run: as §1
[15] = target: T1, Histone deacetylase HD2 (Zea mays); experiment: Inhibitory activity against maize histone deacetylase 2 at 26 uM; how it was run: as §1
[16] = target: T1, Histone deacetylase HD2 (Zea mays); experiment: Inhibitory activity against maize histone deacetylase 2 at 40 uM; how it was run: as §1
[17] = target: T1, Histone deacetylase HD2 (Zea mays); experiment: Inhibitory activity against maize histone deacetylase 2 at 23.7 uM; how it was run: as §1

Row | IC50 [2] | IC50 [3] | SI [4] | IC50 [5] | Structure (SMILES) | further results
1 | 49000 nM | 159000 nM | 17.1 | 9300 nM | Cn1cc(/C=C/C(=O)c2cccc(C(F)(F)F)c2)cc1/C=C/C(=O)NO | inhibition [1]: 46.1%
2 | 1800 nM | – | 45 | 40 nM | Cn1cc(/C=C/C(=O)c2ccc3ccccc3c2)cc1/C=C/C(=O)NO | inhibition [6]: 62.9%
3 | 570 nM | 800 nM | – | 790 nM | COc1ccc(C(=O)/C=C/c2cc(/C=C/C(=O)NO)n(C)c2)cc1 | inhibition [7]: 74.2%
4 | 176000 nM | 298000 nM | 3.3 | 90000 nM | Cn1cc(/C=C/C(=O)c2cccc(OC(F)(F)F)c2)cc1/C=C/C(=O)NO | inhibition [8]: 19.5%
5 | 26500 nM | 31800 nM | 14.4 | 2200 nM | Cn1cc(/C=C/C(=O)c2ccc(-c3ccccc3)cc2)cc1/C=C/C(=O)NO | inhibition [9]: 34%
6 | 200 nM | 330 nM | 33 | 10 nM | Cn1cc(/C=C/C(=O)c2cccc3ccccc23)cc1/C=C/C(=O)NO | inhibition [10]: 92%
7 | 28500 nM | 24300 nM | – | 20300 nM | Cn1cc(/C=C/C(=O)c2ccc(Br)cc2)cc1/C=C/C(=O)NO | inhibition [11]: 41.7%
8 | 7100 nM | 3400 nM | 34 | 100 nM | Cn1cc(/C=C/C(=O)c2ccccc2F)cc1/C=C/C(=O)NO | inhibition [12]: 73.9%
9 | – | 1600 nM | 32 | 50 nM | Cn1cc(/C=C/C(=O)c2ccccc2Cl)cc1/C=C/C(=O)NO | inhibition [13]: 79.1%
10 | – | 390 nM | 6.5 | 60 nM | Cc1ccccc1C(=O)/C=C/c1cc(/C=C/C(=O)NO)n(C)c1 | inhibition [14]: 96%
11 | 680 nM | 570 nM | – | 780 nM | C/C(=C\c1cc(/C=C/C(=O)NO)n(C)c1)C(=O)c1ccccc1 | inhibition [14]: 89.9%
12 | – | 31400 nM | 71.4 | 440 nM | Cn1cc(/C=C/C(=O)c2cccc(Cl)c2)cc1/C=C/C(=O)NO | inhibition [13]: 49%
13 | 35300 nM | 24900 nM | – | 15700 nM | Cn1cc(/C=C/C(=O)c2ccc(F)cc2)cc1/C=C/C(=O)NO | inhibition [12]: 33.2%
14 | 540 nM | 600 nM | – | 390 nM | COc1cccc(C(=O)/C=C/c2cc(/C=C/C(=O)NO)n(C)c2)c1 | inhibition [7]: 78.2%
15 | 2100 nM | 1100 nM | – | 1600 nM | Cn1cc(/C=C/C(=O)c2cccc(Br)c2)cc1/C=C/C(=O)NO | inhibition [11]: 76.8%
16 | 250 nM | 170 nM | – | 160 nM | COc1ccccc1C(=O)/C=C/c1cc(/C=C/C(=O)NO)n(C)c1 | inhibition [7]: 95.7%
17 | – | 260 nM | – | 190 nM | Cn1cc(/C=C/C(=O)c2ccccc2)cc1/C=C/C(=O)NO | inhibition [15]: 92.3%
18 | – | 4800 nM | 9.6 | 500 nM | Cc1ccc(C(=O)/C=C/c2cc(/C=C/C(=O)NO)n(C)c2)cc1 | inhibition [14]: 65%
19 | – | 2500 nM | 14.7 | 170 nM | Cc1cccc(C(=O)/C=C/c2cc(/C=C/C(=O)NO)n(C)c2)c1 | inhibition [14]: 72%
20 | 2000 nM | 980 nM | 2.2 | 450 nM | O=C(CCCCCCC(=O)Nc1ccc([C@H]2O[C@@H](CSc3nc(-c4ccccc4)c(-c4ccccc4)o3)C[C@@H](c3ccc(CO)cc3)O2)cc1)NO [TUBACIN] | inhibition [16]: 92.9%
21 | 420 nM | 4500 nM | 20.4 | 220 nM | CC/C(=C\c1cc(/C=C/C(=O)NO)n(C)c1)C(=O)c1ccccc1 | inhibition [17]: 93%
22 | 22000 nM | 38800 nM | 176 | 220 nM | Cn1cc(/C=C/C(=O)c2cccc(F)c2)cc1/C=C/C(=O)NO | inhibition [12]: 56.5%
23 | – | 29400 nM | – | 18600 nM | Cn1cc(/C=C/C(=O)c2ccc(Cl)cc2)cc1/C=C/C(=O)NO | inhibition [13]: 45.5%
24 | – | 0.4 nM | – | 0.8 nM | CC(/C=C/C(=O)NO)=C\[C@@H](C)C(=O)c1ccc(N(C)C)cc1 [TRICHOSTATIN] | –
25 | 360 nM | 180 nM | – | 210 nM | Cn1cc(/C=C/C(=O)c2ccccc2Br)cc1/C=C/C(=O)NO | inhibition [11]: 92.4%

From ChEMBL document CHEMBL1144421, “Class II (IIa)-selective histone deacetylase inhibitors. 1. Synthesis and biological evaluation of novel (aryloxopropenyl)pyrrolyl hydroxyamides” (J Med Chem, 2005)
